What was measured:
[1] = Drug metabolism in human gut microbes assessed as metabolite formation by LC-MS/MS analysis; type: ADME
Summary of the method: (§1)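 Anaerobic mini gut model: stool homogenized in pre-reduced mGAM (10 mL/g), settled 5 min, 50 μL slurry into 450 μL mGAM; compound 20 μM in DMSO (final DMSO 0.22%); 37 °C, 5% H₂/10% CO₂/85% N₂, up to 24 h; donor 1; triplicate. Supernatant acetonitrile-precipitated (1:3), LC–MS at 45 °C, 0.45 mL/min; metabolites analysed versus feces-free reference incubation in mGAM.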

[2] = Drug metabolism in mini gut model assessed as metabolite formation by LC-MS/MS analysis; type: ADME, tissue-based; summary of the method: as §1
[3] = Stability in human gut microbes assessed as half life by LC-MS analysis; type: ADME
Summary of the method: (§2)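 Compound 20 μM (DMSO vehicle, final 0.22%) incubated anaerobically at 37 °C in mGAM inoculated with donor 1 fecal slurry (1:10 slurry, 50 μL into 450 μL) and in bacteria-free mGAM as reference, up to 24 h, triplicate. Samples mixed with 3 volumes cold acetonitrile, centrifuged 21,100g 15 min 4 °C; supernatant analysed by LC–MS (45 °C, 0.45 mL/min) for remaining parent drug.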

[4] = Stability of compound in mini gut model assessed as half life by LC-MS analysis; type: ADME, tissue-based; summary of the method: as §2
[5] = Stability of compound in mini gut model at 24 hrs by LC-MS analysis; type: ADME, tissue-based; summary of the method: as §2

COC1=C(OC)C(=O)C(CCCCCCCCCCO)=C(C)C1=O [IDEBENONE]
Drug metabolism [1]: Metabolite_Detected
Drug metabolism [2]: Metabolite_Notdetected

N[C@@H](Cc1ccc(O)c(O)c1)C(=O)O [LEVODOPA]
Drug metabolism [1]: Metabolite_Detected
half-life [3]: 30 h
half-life [4]: 30 h
Drug metabolism [2]: Metabolite_Notdetected

CCN(CC)C(=O)/C(C#N)=C/c1cc(O)c(O)c([N+](=O)[O-])c1 [ENTACAPONE]
Drug metabolism [1]: Metabolite_Detected
Drug metabolism [2]: Metabolite_Notdetected

O=S(=O)([O-])CCS.[Na+] [MESNA]
Drug metabolism [1]: Metabolite_Detected
Stability [5]: Unstable
Drug metabolism [2]: Metabolite_Detected

NS(=O)(=O)c1cc2c(cc1Cl)NCNS2(=O)=O [HYDROCHLOROTHIAZIDE]
Drug metabolism [1]: Metabolite_Notdetected
half-life [3]: > 48 h
half-life [4]: > 48 h
Drug metabolism [2]: Metabolite_Notdetected

O=C([O-])[C@H]1/C(=C/CO)O[C@@H]2CC(=O)N21.[K+] [CLAVULANATE POTASSIUM]
Drug metabolism [1]: Metabolite_Notdetected
Stability [5]: Unstable
Drug metabolism [2]: Metabolite_Notdetected

CCCc1nc(C(C)(C)O)c(C(=O)OCc2oc(=O)oc2C)n1Cc1ccc(-c2ccccc2-c2nnn[nH]2)cc1 [OLMESARTAN MEDOXOMIL]
Drug metabolism [1]: Metabolite_Detected
Stability [5]: Unstable
Drug metabolism [2]: Metabolite_Detected

CCCCNc1ccc(C(=O)OCCOCCOCCOCCOCCOCCOCCOCCOCCOC)cc1 [BENZONATATE]
Drug metabolism [1]: Metabolite_Notdetected
half-life [3]: > 48 h
half-life [4]: > 48 h
Drug metabolism [2]: Metabolite_Notdetected

Cl.Oc1noc2c1CCNC2
Drug metabolism [1]: Metabolite_Notdetected
Stability [5]: Unstable
Drug metabolism [2]: Metabolite_Notdetected

C1N2CN3CN1CN(C2)C3 [METHENAMINE]
Drug metabolism [1]: Metabolite_Detected
half-life [3]: 10 h
half-life [4]: 10 h
Drug metabolism [2]: Metabolite_Notdetected

— ChEMBL document CHEMBL5029186, “Searching for New Microbiome-Targeted Therapeutics through a Drug Repurposing Approach” (J Med Chem, 2021)
